# Test results reported in ChEMBL document CHEMBL1806443, “Novel imidazo[4,5-b]pyridine and triaza-benzo[c]fluorene derivatives: synthesis, antiproliferative activity and DNA binding studies” (Eur J Med Chem, 2011).
# Columns and labels:
# SK-BR-3 [1] = assay: Cell cycle arrest in human SKBR3 cells assessed as accumulation at G1 phase at 5 uM after 48 hrs by propidium iodide staining based flow cytometeric analysis (reference value: 24.7 +/- 1.9%); format: functional
# SK-BR-3 [2] = assay: Cell cycle arrest in human SKBR3 cells assessed as accumulation at G2/M phase at 50 uM after 24 hrs by propidium iodide staining based flow cytometeric analysis (reference value: 20.6 +/- 2.1%); format: functional
# SK-BR-3 [3] = assay: Cell cycle arrest in human SKBR3 cells assessed as accumulation at G2/M phase at 10 uM after 48 hrs by propidium iodide staining based flow cytometeric analysis (reference value: 34.7 +/- 3.3%); format: functional
# WI-38 = assay: Antiproliferative activity against human WI38 cells after 72 hrs by MTT assay; format: cell-based; conditions: Homo sapiens, WI-38, 72 h
# Method in brief: (§1)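 Monolayer cells in DMEM with 10% FBS, 2 mM L-glutamine, penicillin and streptomycin at 37 °C, 5% CO2. Seeded at 3000-6000 cells/well by doubling time on day 0. Five 10-fold dilutions (0.01–100 µM) were added and incubated 72 h. MTT read-out, converted to percentage growth. IC50 by linear regression between bracketing concentrations. Quadruplicate points, three independent experiments, ANOVA/Tukey p<0.05.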
# SK-BR-3 [4] = assay: Cell cycle arrest in human SKBR3 cells assessed as accumulation at G2/M phase at 10 uM after 24 hrs by propidium iodide staining based flow cytometeric analysis (reference value: 20.6 +/- 2.1%); format: functional
# SK-BR-3 [5] = assay: Cell cycle arrest in human SKBR3 cells assessed as accumulation at S phase at 10 uM after 24 hrs by propidium iodide staining based flow cytometeric analysis (reference value: 39.9 +/- 1.5%); format: functional
# HeLa = assay: Antiproliferative activity against human HeLa cells after 72 hrs by MTT assay; format: functional, cell-based; conditions: Homo sapiens, HeLa, 72 h; method in brief: as §1
# SK-BR-3 [6] = assay: Cell cycle arrest in human SKBR3 cells assessed as accumulation at G2/M phase at 5 uM after 24 hrs by propidium iodide staining based flow cytometeric analysis (reference value: 20.6 +/- 2.1%); format: functional
# SK-BR-3 [7] = assay: Cell cycle arrest in human SKBR3 cells assessed as accumulation at G1 phase at 5 uM after 24 hrs by propidium iodide staining based flow cytometeric analysis (reference value: 39.5 +/- 1.1%); format: functional
# SK-BR-3 [8] = assay: Cell cycle arrest in human SKBR3 cells assessed as accumulation at G1 phase at 10 uM after 48 hrs by propidium iodide staining based flow cytometeric analysis (reference value: 24.7 +/- 1.9%); format: functional
# SK-BR-3 [9] = assay: Cell cycle arrest in human SKBR3 cells assessed as accumulation at G1 phase at 50 uM after 24 hrs by propidium iodide staining based flow cytometeric analysis (reference value: 39.5 +/- 1.1%); format: functional
# SK-BR-3 [10] = assay: Cell cycle arrest in human SKBR3 cells assessed as accumulation at G2/M phase at 50 uM after 48 hrs by propidium iodide staining based flow cytometeric analysis (reference value: 34.7 +/- 3.3%); format: functional
# SK-BR-3 [11] = assay: Cell cycle arrest in human SKBR3 cells assessed as accumulation at subG1 phase at 5 uM after 48 hrs by propidium iodide staining based flow cytometeric analysis (reference value: 2.1 +/- 0.2%); format: functional
# SK-BR-3 [12] = assay: Cell cycle arrest in human SKBR3 cells assessed as accumulation at G2/M phase at 5 uM after 48 hrs by propidium iodide staining based flow cytometeric analysis (reference value: 34.7 +/- 3.3%); format: functional
# SK-BR-3 [13] = assay: Cell cycle arrest in human SKBR3 cells assessed as accumulation at G1 phase at 10 uM after 24 hrs by propidium iodide staining based flow cytometeric analysis (reference value: 39.5 +/- 1.1%); format: functional
# SK-BR-3 [14] = assay: Cell cycle arrest in human SKBR3 cells assessed as accumulation at subG1 phase at 5 uM after 24 hrs by propidium iodide staining based flow cytometeric analysis (reference value: 39 +/- 1.1%); format: functional
# SK-BR-3 [15] = assay: Cell cycle arrest in human SKBR3 cells assessed as accumulation at subG1 phase at 10 uM after 24 hrs by propidium iodide staining based flow cytometeric analysis (reference value: 39 +/- 1.1%); format: functional
# SK-BR-3 [16] = assay: Cell cycle arrest in human SKBR3 cells assessed as accumulation at subG1 phase at 10 uM after 48 hrs by propidium iodide staining based flow cytometeric analysis (reference value: 2.1 +/- 0.2%); format: functional
# MCF7 = assay: Antiproliferative activity against human MCF7 cells after 72 hrs by MTT assay; format: functional, cell-based; conditions: Homo sapiens, MCF7, 72 h; method in brief: as §1
# SK-BR-3 [17] = assay: Cell cycle arrest in human SKBR3 cells assessed as accumulation at S phase at 50 uM after 48 hrs by propidium iodide staining based flow cytometeric analysis (reference value: 40.6 +/- 4.9%); format: functional
# MIA PaCa-2 = assay: Antiproliferative activity against human MIAPaCa2 cells after 72 hrs by MTT assay; format: functional, cell-based; conditions: Homo sapiens, MIA PaCa-2, 72 h; method in brief: as §1
# HEp-2 = assay: Antiproliferative activity against human Hep2 cells after 72 hrs by MTT assay; format: functional, cell-based; conditions: Homo sapiens, HEp-2, 72 h; method in brief: as §1
# SK-BR-3 [18] = assay: Cell cycle arrest in human SKBR3 cells assessed as accumulation at S phase at 5 uM after 48 hrs by propidium iodide staining based flow cytometeric analysis (reference value: 40.6 +/- 4.9%); format: functional
# SK-BR-3 [19] = assay: Cell cycle arrest in human SKBR3 cells assessed as accumulation at subG1 phase at 50 uM after 48 hrs by propidium iodide staining based flow cytometeric analysis (reference value: 2.1 +/- 0.2%); format: functional
# SK-BR-3 [20] = assay: Cell cycle arrest in human SKBR3 cells assessed as accumulation at S phase at 5 uM after 24 hrs by propidium iodide staining based flow cytometeric analysis (reference value: 39.9 +/- 1.5%); format: functional
# SK-BR-3 [21] = assay: Cell cycle arrest in human SKBR3 cells assessed as accumulation at subG1 phase at 50 uM after 24 hrs by propidium iodide staining based flow cytometeric analysis (reference value: 39 +/- 1.1%); format: functional
# SK-BR-3 [22] = assay: Cell cycle arrest in human SKBR3 cells assessed as accumulation at S phase at 50 uM after 24 hrs by propidium iodide staining based flow cytometeric analysis (reference value: 39.9 +/- 1.5%); format: functional
# SK-BR-3 [23] = assay: Cell cycle arrest in human SKBR3 cells assessed as accumulation at G1 phase at 50 uM after 48 hrs by propidium iodide staining based flow cytometeric analysis (reference value: 24.7 +/- 1.9%); format: functional
# SK-BR-3 [24] = assay: Cell cycle arrest in human SKBR3 cells assessed as accumulation at S phase at 10 uM after 48 hrs by propidium iodide staining based flow cytometeric analysis (reference value: 40.6 +/- 4.9%); format: functional
# SW-620 = assay: Antiproliferative activity against human SW620 cells after 72 hrs by MTT assay; format: functional, cell-based; conditions: Homo sapiens, SW-620, 72 h; method in brief: as §1
# SK-BR-3 [25] = assay: Antiproliferative activity against human SKBR3 cells after 72 hrs by MTT assay; format: functional, cell-based; conditions: Homo sapiens, SK-BR-3, 72 h; method in brief: as §1
smiles,measurement,setting,value
Nc1ccc2c(ccc3nc4ncccc4n32)c1,Activity,SK-BR-3 [1],24.4%
same,Activity,SK-BR-3 [2],18.7%
same,Activity,SK-BR-3 [3],14.8%
same,IC50,WI-38,> 100 µM
same,Activity,SK-BR-3 [4],26.1%
same,Activity,SK-BR-3 [5],34.5%
same,IC50,HeLa,43.4 µM
same,Activity,SK-BR-3 [6],17.7%
same,Activity,SK-BR-3 [7],47.1%
same,Activity,SK-BR-3 [8],20.9%
same,Activity,SK-BR-3 [9],33.2%
same,Activity,SK-BR-3 [10],32.5%
same,Activity,SK-BR-3 [11],1.9%
same,Activity,SK-BR-3 [12],15.8%
same,Activity,SK-BR-3 [13],39.4%
same,Activity,SK-BR-3 [14],35.7%
same,Activity,SK-BR-3 [15],45.8%
same,Activity,SK-BR-3 [16],5.5%
same,IC50,MCF7,72.4 µM
same,Activity,SK-BR-3 [17],47.6%
same,IC50,MIA PaCa-2,48.2 µM
same,IC50,HEp-2,39.2 µM
same,Activity,SK-BR-3 [18],59.8%
same,Activity,SK-BR-3 [19],3.1%
same,Activity,SK-BR-3 [20],35.1%
same,Activity,SK-BR-3 [21],50.2%
same,Activity,SK-BR-3 [22],48.1%
same,Activity,SK-BR-3 [23],19.9%
same,Activity,SK-BR-3 [24],64.2%
same,IC50,SW-620,34.8 µM
same,IC50,SK-BR-3 [25],2940 nM
